Data from ChEMBL document CHEMBL2439963, “Synthetic trimethyllysine receptors that bind histone 3, trimethyllysine 27 (H3K27me3) and disrupt its interaction with the epigenetic reader protein CBX7” (Bioorg Med Chem, 2013).

Key:
[1] = Inhibition of synthetic H3K27me3 peptide interaction to CBX7 after 15 mins by fluorescence polarization assay
Outline: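 Calixarene was added at 0–10 mM, dissolved in water with 4 equiv NaOH. Incubated 15 min in the dark and read at ex 450/em 530 nm. mP was normalized to % complex, IC50 taken from a sigmoidal fit, triplicates averaged.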

[2] = Displacement of calixarene-LCG from synthetic H3K27me3 peptide
Outline: (§1)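 Competitive lucigenin displacement: 0.5 µM lucigenin plus 1.25 µM calixarene in 0.01 M phosphate buffer pH 7.4, titrated with Ac-capped peptide (H3K27 0–1.5 mM; H3K27me3 0–0.5 mM). Emission read at λex 369 nm, λem 485 nm. Kd fitted by cubic competitive binding equations, with host–dye constant fixed from the prior direct titration. Duplicate determinations averaged.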

[3] = Displacement of calixarene-LCG from synthetic H3K27 peptide; outline: as §1
[4] = Displacement of calixarene-LCG from synthetic H3K27 peptide by isothermal titration calorimetry analysis
[5] = Displacement of calixarene-LCG from synthetic H3K27me3 peptide by isothermal titration calorimetry analysis

Structure (SMILES): O=[N+]([O-])c1cc2c(O)c(c1)Cc1cc(S(=O)(=O)O)cc(c1O)Cc1cc(S(=O)(=O)O)cc(c1O)Cc1cc(S(=O)(=O)O)cc(c1O)C2
- IC50 [1]: > 5000 µM
- Kd [2]: 10 µM
- Kd [3]: 30 µM

Structure (SMILES): COc1cccc(-c2cc3c(O)c(c2)Cc2cc(S(=O)(=O)O)cc(c2O)Cc2cc(S(=O)(=O)O)cc(c2O)Cc2cc(S(=O)(=O)O)cc(c2O)C3)c1OC
- IC50 [1]: 1700 µM
- Kd [2]: 2.13 µM
- Kd [3]: 25 µM

Structure (SMILES): O=S(=O)(O)c1cc2c(O)c(c1)Cc1cc(S(=O)(=O)O)cc(c1O)Cc1cc(S(=O)(=O)O)cc(c1O)Cc1cc(Br)cc(c1O)C2
- IC50 [1]: 470 µM
- Kd [2]: 0.7 µM
- Kd [3]: 13.3 µM

Structure (SMILES): O=S(=O)(O)c1cc2c(O)c(c1)Cc1cc(S(=O)(=O)O)cc(c1O)Cc1cc(S(=O)(=O)O)cc(c1O)Cc1cc(S(=O)(=O)O)cc(c1O)C2
- IC50 [1]: 2500 µM
- Kd [2]: 5.4 µM
- Kd [3]: 220 µM

Structure (SMILES): NC(=O)c1ccc(-c2cc3c(O)c(c2)Cc2cc(S(=O)(=O)O)cc(c2O)Cc2cc(S(=O)(=O)O)cc(c2O)Cc2cc(S(=O)(=O)O)cc(c2O)C3)cc1
- IC50 [1]: 590 µM
- Kd [2]: 1.86 µM
- Kd [3]: 23 µM

Structure (SMILES): N#Cc1ccc(-c2cc3c(O)c(c2)Cc2cc(S(=O)(=O)O)cc(c2O)Cc2cc(S(=O)(=O)O)cc(c2O)Cc2cc(S(=O)(=O)O)cc(c2O)C3)cc1
- IC50 [1]: 370 µM
- Kd [2]: 0.88 µM
- Kd [3]: 11.3 µM

Structure (SMILES): COc1ccc(-c2cc3c(O)c(c2)Cc2cc(S(=O)(=O)O)cc(c2O)Cc2cc(S(=O)(=O)O)cc(c2O)Cc2cc(S(=O)(=O)O)cc(c2O)C3)cc1
- IC50 [1]: 360 µM
- Kd [2]: 0.78 µM
- Kd [3]: 20 µM

Structure (SMILES): Cc1ccc(-c2cc3c(O)c(c2)Cc2cc(S(=O)(=O)O)cc(c2O)Cc2cc(S(=O)(=O)O)cc(c2O)Cc2cc(S(=O)(=O)O)cc(c2O)C3)cc1
- IC50 [1]: 230 µM
- Kd [2]: 0.34 µM
- Kd [3]: 2.7 µM

Structure (SMILES): O=S(=O)(O)c1cc2c(O)c(c1)Cc1cc(S(=O)(=O)O)cc(c1O)Cc1cc(S(=O)(=O)O)cc(c1O)Cc1cc(-c3ccccc3)cc(c1O)C2
- Kd [4]: 51.4 µM
- Kd [5]: 4.03 µM
- IC50 [1]: 510 µM
- Kd [2]: 0.75 µM
- Kd [3]: 19 µM

Structure (SMILES): Cc1ccc(S(=O)(=O)Nc2cc3c(O)c(c2)Cc2cc(S(=O)(=O)O)cc(c2O)Cc2cc(S(=O)(=O)O)cc(c2O)Cc2cc(S(=O)(=O)O)cc(c2O)C3)cc1
- IC50 [1]: > 2000 µM
- Kd [2]: > 100 µM
- Kd [3]: > 100 µM
